Source: ChEMBL document CHEMBL1134321, “Structure-based generation of a new class of potent Cdk4 inhibitors: new de novo design strategy and library design” (J Med Chem, 2001)
pIC50: −log10 of the molar value.

Assay: Inhibitory activity against CDK4 using recombinant human cyclin D2-CDK4 complex expressed in sf9 cells
Summary of the method: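 Recombinant human cyclin D2–Cdk4, baculovirus-expressed in Sf9 cells and HPLC-purified; incubated with 50 µM ATP plus 0.5-1.5 µCi [33P]-ATP, 100 µM or 400 µM G1 peptide, in 20 mM Tris-HCl pH 7.4, 10 mM MgCl2, 4.5 mM 2-mercaptoethanol, 1 mM EGTA, 30 °C, 45 min.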

SMILES | pIC50
CN(C)c1cc(NC(=O)Nc2ccccc2)c2ccccc2n1 | 4.05
O=C(NCc1ccccc1)Nc1cccc2ccc(O)cc12 | 3.39
O=C(Nc1nccs1)Nc1cccc2ccc(O)cc12 | 4.64
O=C(Nc1ccccn1)NC1CCCCC1 | < 4.00
O=C(Nc1cccc2ccc(O)cc12)NC1CCCC1 | 3.82
CC(C)NC(=O)Nc1cccc2ccc(O)cc12 | 3.66
O=C(Nc1ccccn1)Nc1cccc2c1C(=O)NC2=O | 5.44
O=C(Nc1ccccn1)Nc1cccc2c1-c1ccccc1C2=O | 7.00
O=C(Nc1ccccn1)Nc1cccc2ccc(O)cc12 | 5.12
O=C1NC(=O)C(=Cc2ccc3c(c2)OCO3)C(=O)N1 | 3.46
O=C(Cc1ccccc1)Nc1cccc2ccc(O)cc12 | < 3.00
O=C(Nc1ccccn1)Nc1cccc2c1[C@H]1CCCN1C2=O | 7.38
O=C(Nc1ccncc1)Nc1cccc2ccc(O)cc12 | 3.96
Cc1[nH]c2ccccc2c1/C=C1/NC(=S)NC1=O | 4.85
O=C(NCc1ccccc1)Nc1ccccn1 | < 4.00
COc1nc(N)c(C#N)c(-c2ccc3c(c2)OCO3)c1C#N | 4.44
Nc1nc(N)nc(C2=Cc3cc(Cl)ccc3OC2)n1 | 3.35

SMILES | pIC50
O=C(Nc1ccccn1)Nc1cccc2c1-c1cccn1C2=O | 7.47
O=C(Nc1cc(-c2cccs2)ccn1)Nc1cccc2c1C1CCCN1C2=O (stereo not drawn) | 7.96
O=C(Nc1ccccc1)Nc1ccccn1 | 4.00
O=C(Nc1ccccn1)Nc1cccc2ncccc12 | 5.62
CSc1ccc(NC(=O)Nc2cccc3c(O)cccc23)cc1 | 4.40
O=C(Nc1ccc2c[nH]nc2c1)Nc1ccccn1 | 6.17
O=C(Nc1ccccc1)Nc1cccc2ccc(O)cc12 | 3.92
O=C(Nc1cccnc1)Nc1cccc2ccc(O)cc12 | 3.47
O=C(Nc1ccccn1)Nc1cccc2c1[C@@H]1CCCN1C2=O | 6.72
Cc1ccc(Cl)cc1NC(=O)Nc1cccc2ccc(O)cc12 | 4.36
C=C(O)c1ccc2n1C(=O)c1cccc(NC(=O)Nc3ccccn3)c1-2 | 7.77
CN(C)c1cc(NC(=O)Nc2cccc(Cl)c2)c2ccccc2n1 | 4.44
O=C(Nc1ccc2ncccc2c1)Nc1ccc2ncccc2c1 | 4.11
O=C1NC(=S)NC(=O)C1=Cc1c(O)ccc2ccccc12 | 4.00
Nc1nc(O)c2nc(CNc3ccc(C(=O)O)cc3)cnc2n1 [PTEROIC ACID] | 4.80
Nc1nc(N)c2nc(-c3ccccc3)c(N)nc2n1 [TRIAMTERENE] | 3.68
